Assay results reported in ChEMBL document CHEMBL1157930, “Design, synthesis, biological evaluation and computational investigation of novel inhibitors of dihydrofolate reductase of opportunistic pathogens” (Bioorg Med Chem, 2010).

Experiments:
[1] = molecular target: T1, Bifunctional dihydrofolate reductase-thymidylate synthase (Toxoplasma gondii) (UniProt Q07422); test: Inhibition of Toxoplasma gondii DHFR by continuous spectrophotometric assay
T1 sequence (whole entry): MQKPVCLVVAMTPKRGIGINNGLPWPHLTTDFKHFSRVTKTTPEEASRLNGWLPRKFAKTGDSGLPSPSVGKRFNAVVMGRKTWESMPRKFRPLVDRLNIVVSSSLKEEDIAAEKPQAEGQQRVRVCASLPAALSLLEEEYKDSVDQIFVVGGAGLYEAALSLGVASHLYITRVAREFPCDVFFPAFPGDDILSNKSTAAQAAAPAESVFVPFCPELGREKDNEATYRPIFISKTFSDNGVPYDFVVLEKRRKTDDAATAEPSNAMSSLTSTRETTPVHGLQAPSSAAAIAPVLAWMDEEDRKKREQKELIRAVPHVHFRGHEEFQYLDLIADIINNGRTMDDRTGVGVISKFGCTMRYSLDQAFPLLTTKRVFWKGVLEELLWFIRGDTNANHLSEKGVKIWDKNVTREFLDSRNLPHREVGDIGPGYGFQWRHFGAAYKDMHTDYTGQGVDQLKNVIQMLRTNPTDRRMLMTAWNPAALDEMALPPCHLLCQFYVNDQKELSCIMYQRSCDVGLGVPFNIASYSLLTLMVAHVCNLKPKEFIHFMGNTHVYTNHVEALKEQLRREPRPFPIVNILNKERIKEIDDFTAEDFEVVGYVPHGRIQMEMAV
Outline: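 Toxoplasma gondii DHFR was assayed continuously by spectrophotometry, following NADPH oxidation at 340 at 37 °C with saturating substrate and cofactor, in triplicate. […]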

[2] = Selectivity ratio of IC50 for rat liver DHFR to IC50 for Mycobacterium avium DHFR
Outline: (§1)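 The ratio is rat liver DHFR IC50 divided by pathogen DHFR IC50. Both IC50s come from triplicate continuous spectrophotometric assays following NADPH oxidation at 37 °C, with substrate and cofactor saturating.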

[3] = Selectivity ratio of IC50 for rat liver DHFR to IC50 for Toxoplasma gondii DHFR; outline: as §1
[4] = molecular target: T2, Dihydrofolate reductase (Rattus norvegicus) (UniProt Q920D2); test: Inhibition of rat liver DHFR at IC50 by continuous spectrophotometric assay
T2 sequence (whole entry): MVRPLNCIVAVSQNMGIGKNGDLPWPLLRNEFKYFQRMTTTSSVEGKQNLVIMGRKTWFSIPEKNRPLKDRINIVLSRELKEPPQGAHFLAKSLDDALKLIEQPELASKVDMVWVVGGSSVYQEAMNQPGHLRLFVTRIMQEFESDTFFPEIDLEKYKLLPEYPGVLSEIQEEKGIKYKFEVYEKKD
Outline: (§2)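 Continuous spectrophotometric assay of pathogen (pc, tg, ma) or rat liver DHFR. NADPH oxidation was followed at 340, at 37 °C, with substrate and cofactor both saturating. […]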

[5] = molecular target: T3, Dihydrofolate reductase (Pneumocystis carinii) (UniProt P16184); test: Inhibition of Pneumocystis carinii DHFR at IC50 by continuous spectrophotometric assay; outline: as §2
T3 sequence (whole entry): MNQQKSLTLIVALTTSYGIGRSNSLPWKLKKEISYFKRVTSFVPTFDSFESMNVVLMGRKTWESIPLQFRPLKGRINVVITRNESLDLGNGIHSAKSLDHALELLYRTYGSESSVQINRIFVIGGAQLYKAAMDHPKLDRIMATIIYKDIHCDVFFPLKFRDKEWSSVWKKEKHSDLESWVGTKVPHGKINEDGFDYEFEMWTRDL

[6] = molecular target: T1, Bifunctional dihydrofolate reductase-thymidylate synthase (Toxoplasma gondii); test: Inhibition of Toxoplasma gondii DHFR at IC50 by continuous spectrophotometric assay; set-up: concentration or dose not given beside the values; outline: as §2
[7] = molecular target: T4, Dihydrofolate reductase (Mycobacterium avium) (UniProt O30463); test: Inhibition of Mycobacterium avium DHFR at IC50 by continuous spectrophotometric assay; outline: as §2
T4 sequence (whole entry): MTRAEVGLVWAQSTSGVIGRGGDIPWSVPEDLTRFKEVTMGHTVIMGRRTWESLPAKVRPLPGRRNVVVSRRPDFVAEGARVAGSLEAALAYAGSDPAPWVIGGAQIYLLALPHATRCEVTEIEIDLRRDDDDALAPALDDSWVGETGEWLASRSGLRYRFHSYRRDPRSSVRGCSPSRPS

[8] = Selectivity ratio of IC50 for rat liver DHFR to IC50 for Pneumocystis carinii DHFR; outline: as §1

Compound	Ratio IC50 [2]	inhibition [4]	inhibition [5]	inhibition [7]	IC50 selectivity ratio (rat liver / P. carinii DHFR) [8]	Activity [1]	Ratio IC50 [3]	inhibition [6]
Nc1cc(OCCN2c3ccccc3C=Cc3ccccc32)nc(N)n1	> 51.4	39%	–	–	–	3.35 µM	> 35.8	–
Nc1nc(N)nc(CN2c3ccccc3Sc3ccc(Cl)cc32)n1	–	8%	–	5%	–	397 µM	–	–
Nc1ncc(CSc2nc3ccccc3o2)c(N)n1	22.5	–	–	–	14.5	160 µM	3.25	–
Nc1ncc(COS(=O)(=O)c2ccc3ccccc3c2)c(N)n1	–	0%	–	15%	> 15.7	124 µM	–	13%
Nc1ncc(CN2c3ccccc3C=Cc3ccccc32)c(N)n1	> 20	15%	–	–	> 5	8.07 µM	> 16	–
CN(Cc1cnc(N)nc1N)c1cccc2ccccc12	209	–	–	–	4.79	3.49 µM	52.7	–
Nc1nc(N)c2nc(CN3c4ccccc4C=Cc4ccccc43)cnc2n1	367	–	–	–	–	0.043 µM	102	–
Cc1ccc(COc2ccc(C(=O)/C=C/c3cnc(N)nc3N)cc2)cc1	–	0%	2%	4%	–	117 µM	–	10%
COc1ccc(NCc2cnc(N)nc2N)cc1	–	0%	–	0%	–	44 µM	–	7%
COc1ccc(C(=O)/C=C/c2cnc(N)nc2N)cc1	–	–	4%	14%	–	151 µM	–	15%

The next lines start with results.

Ratio IC50 [2]	inhibition [4]	inhibition [5]	inhibition [7]	IC50 selectivity ratio (rat liver / P. carinii DHFR) [8]	Compound	Activity [1]	Ratio IC50 [3]	inhibition [6]
–	12%	0%	12%	–	COc1cc(COc2cc(N)nc(N)n2)cc(OC)c1OC	145 µM	–	10%
14.4	–	–	–	1.89	Nc1ncc(CN2c3ccccc3CCc3ccccc32)c(N)n1	0.14 µM	11.5	–
0.21	–	–	–	0.43	Nc1nc(N)c2cc(COC(=O)c3c4ccccc4cc4ccccc34)ccc2n1	0.67 µM	0.31	–
–	16%	–	4%	–	Nc1nc(N)nc(CN2c3ccccc3Sc3ccccc32)n1	143 µM	–	15%
–	–	–	9%	0.85	Nc1ncc(CNc2cccc3ccccc23)c(N)n1	22.1 µM	5.78	–
–	0%	–	9%	–	Nc1nc(N)nc(CN2c3ccccc3CCc3ccccc32)n1	140 µM	–	10%
